From PubChem BioAssay
SENP8 block-1 – human SENP8 protease inhibitors, primary screen, biochemical, fluorescence, Nedd8 protein substrate, uHTS | Sentrin-specific protease 8 (Homo sapiens), Q96LD8 | recombinant SENP8 | inhibition, % at 20 µM | hit rate 0.64% among 360,000; in the data active = inhibition mostly above about 40%, no sharp cut-off; inactive = mostly below about 27%
Target sequence (Q96LD8 whole entry, looked up): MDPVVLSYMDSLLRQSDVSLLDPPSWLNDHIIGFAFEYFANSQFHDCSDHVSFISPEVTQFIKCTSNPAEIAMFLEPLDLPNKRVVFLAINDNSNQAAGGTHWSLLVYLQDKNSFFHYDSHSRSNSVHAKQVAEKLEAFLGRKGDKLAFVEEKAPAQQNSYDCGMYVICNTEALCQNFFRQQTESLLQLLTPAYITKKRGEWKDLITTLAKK
SENP6 block – SENP6 protease inhibitors, primary screen, biochemical, luminescence, uHTS | Sentrin-specific protease 6 (Homo sapiens), Q9GZR1 | Recombinant SENP6 catalytic domain, aminoluciferin luminescence | inhibition, % at 10 µM | hit rate 1.8% among 330,000 | AID 2599, 2010;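 active = inhibition above about 50% at the single tested dose, limit read from the data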
Platelet DG rel – inhibitors of platelet dense granule secretion, primary screen, cell-based, MLPCN, human platelets | inhibition, %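 (compounds screened at 7.5 µM in platelet-rich plasma)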 | human platelet-rich plasma, SFLLRN dense granule ATP release, luminescence | hit rate 0.22% among 300,000;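 active = mean replicate score, as percent of positive control, at or above 50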
SENP1 FRET inh – human SENP1 catalytic domain inhibitors, primary screen, biochemical, FRET, uHTS | Sentrin-specific protease 1 (Homo sapiens), Q9P0U3 | recombinant SENP1 catalytic domain, CyPet-SUMO1-YPet FRET cleavage | inhibition, % at 10 µM | hit rate 0.21% among 360,000 | AID 624204, 2012;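 active = inhibition at least 30% at 10 µM, raw YFP signal under a set limit, fluorescence ratio 0.5 to 1.5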
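Assay system: hSENP1 catalytic domain, recombinant. Amount: SENP1 enzyme, 20 pM final. Schedule: 50 min reaction, RT, dark. Technique: FRET, CFP and YFP emission. Control set: no-enzyme wells low, DMSO-plus-enzyme wells high control.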
SENP7 block – SENP7 protease inhibitors, primary screen, biochemical, luminescence, uHTS; recombinant SENP7, Z-RLRGG-aminoluciferin luminescence, 40 min; Sentrin-specific protease 7 (Homo sapiens), Q9BQF6; AID 434973, 2010; hit rate 1.5% among 330,000; inhibition, % at 5 µM;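 active = inhibition above about 50% at the single test dose, limit read from the data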
Target sequence (Q9BQF6 706-1050 limits assumed): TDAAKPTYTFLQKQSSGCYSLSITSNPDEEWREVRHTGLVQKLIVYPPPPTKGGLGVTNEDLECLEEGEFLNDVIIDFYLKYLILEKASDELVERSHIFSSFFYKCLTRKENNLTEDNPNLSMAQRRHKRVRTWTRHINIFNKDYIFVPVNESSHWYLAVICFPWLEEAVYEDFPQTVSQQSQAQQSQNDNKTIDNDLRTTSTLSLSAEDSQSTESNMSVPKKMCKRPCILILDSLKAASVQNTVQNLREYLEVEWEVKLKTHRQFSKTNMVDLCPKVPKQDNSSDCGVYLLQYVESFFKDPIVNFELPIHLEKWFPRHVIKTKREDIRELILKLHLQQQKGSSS
SENP8 block-2 – SENP8 protease inhibitors, primary screen, biochemical, luminescence | Sentrin-specific protease 8 (Homo sapiens), Q96LD8 | purified SENP8, Z-RLRGG-aminoluciferin cleavage | inhibition, % at 10 µM | hit rate 1.2% among 330,000 | AID 2540, 2010; in the data active = inhibition above about 50%
Each line names hits and unclear results; the compound was inactive in the other large screens. This is a sample that favours compounds with a hit; in the whole collection about 2.6% have one here.

O=C(COC(=O)c1ccc2c(c1[N+](=O)[O-])C(=O)c1ccccc1C2=O)NC1CC1	SENP8 block-1 34
CC1(OC(=O)C2CCCC2)C(=O)C=C2C=C3CCCN3C=C2C1=O (stereo unspecified)	none (no result: SENP8 block-1, SENP1 FRET inh)
COC(=O)c1ccc(Oc2nc(NC(C)(C)C)nc(N3CCOCC3)n2)cc1	none (no result: SENP8 block-1, SENP1 FRET inh)
O=C(CC1Nc2ccccc2NC1=O)c1ccccc1 (stereo unspecified)	SENP6 block 72.0, SENP8 block-2 59.0 (no result: SENP8 block-1, SENP1 FRET inh)
O=C(O)c1ccc(S(=O)(=O)/N=C2\C=C(Nc3ccccc3F)C(=O)c3ccccc32)cc1	SENP8 block-1 88, SENP6 block 98, SENP7 block 65, SENP8 block-2 96
N#C/C(=N/Nc1ccccc1[N+](=O)[O-])C(N)=S	SENP8 block-1 45
Cc1nn(-c2ccccc2)c(Cl)c1/C=C1\SC(=S)N(CCCCCC(=O)O)C1=O	SENP8 block-1 54
COc1ccc(/C=C2\SC(=O)N(CCCC(=O)Nc3ccc(C(=O)O)cc3)C2=O)cc1	none (no result: SENP6 block, Platelet DG rel, SENP7 block, SENP8 block-2)
O=S(c1ccc2ccccc2c1)c1cnns1 (stereo unspecified)	SENP8 block-1 44 (no result: Platelet DG rel)
O=C1N/C(=N/Nc2ccccc2)S/C1=C\c1ccccc1	SENP1 FRET inh 105
O=[N+]([O-])c1cccc(-c2ccc(C(=S)N3CCOCC3)o2)c1	none
Cc1cc(C)nc(/N=C(\N)Nc2ccccc2-c2ccccc2)n1	none
CCOc1ccc(N/C=C/C(=O)c2ccc3ccccc3c2)c([N+](=O)[O-])c1	none
O=[N+]([O-])c1ccc(CSc2nc3ccccc3[nH]2)cc1	SENP6 block 58.2, SENP7 block 60.9
N#Cc1c(NC(=S)NC(=O)c2ccccc2)sc2c1CCC2	none
COC(=O)c1cc(COc2ccc3oc(C)c(C(=O)OC)c3c2)c(C)o1	none
CCN(CC)C(=O)CSc1nnc([C@@H](N)C(C)C)o1	none
Cn1nc(C(=O)NCc2ccccc2Cl)c2c1-c1ccccc1S(=O)(=O)C2	none
Cc1ccc2c(c1)S(=O)(=O)N(C)C(c1ccccc1)=C2	none (no result: SENP6 block, Platelet DG rel, SENP7 block, SENP8 block-2)
Cc1ccc(C)c(NC(=O)c2cc(S(=O)(=O)N3CCOCC3)cn2C)c1	Platelet DG rel 110.9
N#C/C(=N\Nc1ccc(Cl)cc1)C(N)=S	SENP8 block-1 46
O=[N+]([O-])c1ccccc1OCc1nc(-c2cccs2)no1	none
Cc1ccc(N=Nc2ccc(O)c3ncccc23)cc1	SENP8 block-1 43 (no result: SENP6 block, SENP7 block, SENP8 block-2)
CSc1ccccc1C(=O)Nc1ncc(C)s1	Platelet DG rel 55.4
CCC(C(=O)OCCOCCN(CC)CC)c1ccccc1 (stereo unspecified)	none
O=C1CCCC(O)=C1N=Nc1ccc(Cl)c(Cl)c1	none
CCOC(=O)C1(C)CCCN(C(=O)c2cc(F)ccc2C)C1 (stereo unspecified)	none (no result: SENP6 block, Platelet DG rel, SENP7 block, SENP8 block-2)
CN1CCN(C2CCN(c3ccc(Nc4nnc(Cl)c(Nc5ccccc5S(C)(=O)=O)n4)c(OC(CF)CF)c3)CC2)CC1	none (no result: Platelet DG rel)
O=C(N=C1SC2CS(=O)(=O)CC2N1c1ccc(F)cc1)C1CC1 (stereo unspecified)	none
COc1cc2c(cc1OC)-c1cc(Nc3cccc(C)c3)nc(=O)n1CC2	Platelet DG rel 86
COCc1[nH][nH]c(=O)c1C=Nc1ccccc1	none
COC(=O)[C@]12CCCCC=C1N(CCc1ccc(OC)c(OC)c1)C(=O)[C@H](CC(=O)NCCc1ccccc1OC)C2	none (no result: SENP6 block, Platelet DG rel, SENP7 block, SENP8 block-2)
Cc1ccc(C(=O)N[C@H](C(=O)Nc2sccc2C(N)=O)C(C)C)cc1	none
CC(=O)c1ccc2c(c1)C1C=CCC1C(c1ccncc1)N2 (stereo unspecified)	SENP1 FRET inh 37.6
CCOC(=O)C1(C)CCN1C(=O)c1cc(-c2ccc(Cl)cc2)oc1C (stereo unspecified)	none (no result: SENP6 block, Platelet DG rel, SENP7 block, SENP8 block-2)
CCOC(=O)c1cnc2c(-c3ccccc3)c(C)nn2c1N	none
CCc1ccc(S(=O)(=O)/N=C2\C=C(NS(=O)(=O)c3ccccc3)C(=O)c3ccccc32)cc1	SENP8 block-1 70
COC(=O)c1sccc1NC(=O)c1cc2c(s1)CCCC2	SENP7 block 56
N#CCC(=O)N/N=C\c1cccc(OC/C=C/c2ccccc2)c1	none
CCOC(=O)N1CCN(C(=O)Nc2ccc3nc(C)sc3c2)CC1	none
COc1ccc(/C(N)=N/OC(=O)Cc2ccc(C)cc2)cc1	none
Cn1ccsc1=NC(=O)c1cc(S(=O)(=O)N2CCOCC2)ccc1F	none
O=C(COc1ccc(C(=S)N2CCCC2)cc1)Nc1ccc(F)cc1	none
O=S(=O)(Nc1cc(Sc2ncn[nH]2)c(O)c2ccccc12)c1ccccc1	SENP6 block 78.5, SENP7 block 71.8 (no result: Platelet DG rel)
O=C(NNC(=O)c1ccc(Br)o1)c1csc(N2CCOCC2)n1	none (no result: Platelet DG rel)
Cc1ccc2[nH]c(=O)c3cc(C(=O)N(C)c4ccc(C)c(C)c4)sc3c2c1	Platelet DG rel 74
COc1ccc(S(=O)(=O)/N=C2\C=C(Nc3ccc(O)cc3)C(=O)c3ccccc32)cc1	SENP8 block-1 90, SENP6 block 93, SENP7 block 87, SENP8 block-2 95
CC(=O)Oc1ccccc1C(=O)OCCN=C1NS(=O)(=O)c2ccccc21	none
CCC(=O)NC1=C(Cl)C(=O)C(NC(=O)CC)=C(Cl)C1=O	SENP8 block-1 50.4 (no result: Platelet DG rel)
CSc1ccc(/C=N/Nc2cccc(C(=O)O)c2)cc1	none (no result: SENP6 block, Platelet DG rel, SENP7 block, SENP8 block-2)
CS/C(N)=N/N=C/c1ccc2c(c1)OCO2	SENP7 block 50
Cc1oc2c(c1C(=O)c1ccc(Cl)cc1)C(=O)C(=O)c1ccccc1-2	SENP8 block-1 113.4 (no result: SENP6 block, SENP7 block, SENP8 block-2)
CSc1ccccc1NC(=O)Nc1ccccc1Cl	none
CCOc1cc(CNc2ccc(O)cc2)cc(Br)c1OCc1ccccc1F	SENP8 block-1 41
CCOc1ccccc1Nc1cc2n(c(=O)n1)CCc1cc(OC)c(OC)cc1-2	Platelet DG rel 90
Cc1cc(C)c2[nH]c(O)c(N=NC3=NC(=O)CS3)c2c1	none
CC1CCN(C(=O)C2CCCN2S(=O)(=O)c2ccc(Cl)cc2)CC1 (stereo unspecified)	none
CN1CCC(=NNC(=O)C(=O)NC2CCCCC2)CC1	none
O=C(Nc1ccc(Cl)c(Cl)c1)Nc1nccs1	SENP6 block 65
O=C(CCC1CCCCC1)Nc1cccnc1	SENP8 block-1 36.3
COc1ccc(/C(N)=N/OC(=O)Cc2cccs2)cc1OC	none
